Compound activity from PubChem BioAssay.
UPR XBP1 act – adaptive UPR (XBP1) activation | 330,000 compounds, 0.33% hits | activation, % at 20 µM | CHO-XBP1 luciferase reporter, IRE1-XBP1 UPR activation, luminescence; percent of tunicamycin response, DMSO as zero | AID 463104;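 active = versus positive control, 20 µM dose yields 30% or more activation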;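 note: 100% = tunicamycin at 10 µg/mL and 0% = DMSO only wells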
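incubation = overnight seeding at 37 °C, 6 h compound treatment at 37 °C | assay system = CHO-XBP1 cells stably carrying IRE1-XBP1-driven luciferase reporter | input = 1000 cells per well | detection = luciferase luminescence | dosing = single point, 20 µM final compound, 1% DMSO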
MPTP inh – permeability transition pore inhibition. isolated mouse mitochondria, Ca2+ swelling absorbance, 30 min. AID 602449. inhibition, % at 10 µM. 360,000 compounds, 1.4% hits;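 active = inhibition of 50% or more, scaled per plate between neutral and stimulator controls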;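 note: 0% = DMSO wells given calcium and 100% = 1 mM EGTA wells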
NR3A LBD binder – NR3A (human) ligand-binding domain modulation; NR3A LBD differential scanning fluorimetry, Tm shift; 0% = protein alone, 100% = glycine-bound protein; Tm shift relative to glycine control, % at 25 µM; 340,000 compounds, 2.5% hits;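 active = melting temperature shift of at least 10% of the positive control shift, at one fixed dose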
CHOP inhibitor – blocks CHOP induction under ER stress; CHO-K1 CHOP-promoter luciferase, tunicamycin-induced, 15-18 h; inhibition, % at 10 µM; 220,000 compounds, 3.8% hits; AID 2732;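 active = compounds that reduced the stress-induced luciferase reporter signal by more than about 70% of percent inhibition, limit read from the data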;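 note: 0% = tunicamycin plus vehicle and 100% = wells without tunicamycin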
aDG glyco act – alpha-DG glycosylation activation | 360,000 compounds, 0.22% hits | Pro5-aDG cells, alpha-DG glycosylation AlphaScreen (IIH6); 0% Pro5, 100% B10-LARGE cell signal | activation, % at 10 µM | AID 624168;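 active = activation of at least 8% versus controls, or a plate z-score of at least 8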;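 note: Pro5 are CHO cells carrying HIG-tagged alpha-DG that lacks glycosylation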
UPR CHOP act – apoptotic UPR (CHOP) activation; CHO-CHOP luciferase reporter, luminescence; percent of tunicamycin response over DMSO baseline; 330,000 compounds, 0.34% hits; activation, % at 10 µM;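 active = at 10 µM dose, activation of 40% or more, normalized to positive control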;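 note: 100% = tunicamycin at 10 µg/mL and 0% = DMSO alone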
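Dosing – one dose, 10 µM in 0.5% DMSO · System – CHO-CHOP cells, stable luciferase reporter of PERK-eIF2a-CHOP signalling · Input – 500 cells/well · Control set – tunicamycin 10 µg/mL final as positive, DMSO-only wells as negative · Timing – 6 h compound treatment, 37 °C · Measure – % activation vs tunicamycin · Technique – luminescence read with Steady-Glo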
* = called active by the depositor; . = not tested or not shown. Hits are enriched below; roughly 5.6% of the tested compounds scored in any of these assays.

SMILES | UPR XBP1 act | MPTP inh | NR3A LBD binder | CHOP inhibitor | aDG glyco act | UPR CHOP act
Cc1ccc2nc(N3CCN(c4cccc(C)c4C)CC3)c3nnnn3c2c1 | -2.9 | 1.6 | 0.8 | 19.3 | -0.2 | 0.8
Nc1nn2c(-c3ccccc3)cc(=O)[nH]c2c1N=Nc1ccc(Br)cc1 | . | 2.5 | 24.8* | 69.4 | -0.3 | .
COC(=O)c1ccccc1NC(=O)c1cc(-c2ccco2)on1 | -0.4 | -3.3 | -0.1 | . | 0.1 | 2.0
Cc1cc(C)c(C(=O)CN2C(=O)NC3(CCCCCC3)C2=O)cc1C | -0.4 | -0.6 | 0.2 | 26.9 | 0.4 | 3.0
Cc1ccc2c(c1)c1ccc3c(c1n2C)C(=O)C=CC3=O | -9.9 | 0.0 | -7.4 | 106.0* | -0.2 | -9.1
COC(=O)Cn1c(=NC(=O)c2sc3ccccc3c2Cl)sc2cc(S(N)(=O)=O)ccc21 | -1.0 | -2.0 | 12.6* | 23.7 | -0.3 | 3.6
CSc1nc2ccccc2cc1/C=C(\C#N)c1cccc(C)c1 | 0.9 | 14.5 | 0.0 | -9.9 | -0.5 | -0.5
Cc1oc2ncnc(N)c2c1C | 0.3 | 0.1 | 0.7 | 2.4 | 0.2 | -1.1
Cc1ccc(C(=O)NCC(=O)OCc2nnc(-c3ccc([N+](=O)[O-])cc3)o2)s1 | 0.9 | -0.3 | -0.8 | . | 0.1 | -1.2
CCCCN1CCN=C1N(C)C | -2.2 | -1.3 | 0.8 | . | 0.1 | 1.5
COc1ccc(/C(N)=N/OC(=O)Cc2cccs2)cc1 | 6.2 | 0.2 | 10.6* | -9.4 | 0.2 | 6.8
CCCCn1c(N)c(N(CCOC)C(=O)CCCc2cccs2)c(=O)[nH]c1=O | -3.6 | -0.8 | 0.3 | . | -0.2 | 0.6
Cc1cccc2nc(-c3cccc(NC(=O)Cc4ccccc4)c3)cn12 | 4.5 | 0.5 | -17.7 | 51.8 | 1.5 | 3.0
CC(=O)NC1CC2CCCC(C1)N2C(=O)Nc1c(C)cccc1C (stereo not given) | . | 0.7 | . | . | -0.1 | .
CC(Nc1ccc(Br)cc1)C(=O)N/N=C/c1ccccc1OCc1ccccc1 (stereo not given) | 8.2 | 14.5 | 0.8 | 91.6* | -0.1 | 1.6
CCCCN(C)C(=O)c1nc2ccccn2c1CN1CCC[C@H]1CO | -1.9 | 0.8 | 2.3 | . | 0.0 | -0.3
COCCCNC(=O)c1ccc2c(=O)n(Cc3ccc4c(c3)OCO4)c(=S)[nH]c2c1 | 3.6 | 5.5 | 11.7* | 53.7 | -0.2 | -1.1
S=C1NCN(Cc2cccnc2)CN1 | 0.0 | 0.8 | 0.2 | 4.3 | -0.1 | -1.0
O=C(NN1C(=O)C2C(c3ccccc3)C=CC(c3ccccc3)C2C1=O)c1ccccc1 (stereo not given) | -0.9 | -0.6 | 8.9 | 40.9 | 0.8 | 0.0
Cc1ccc(CNC(=O)c2nnn(CC(=O)Nc3cc(C)cc(C)c3)c2N)cc1 | -2.0 | 0.7 | 20.2* | . | -0.3 | -0.2
COc1cc(OC)cc(-c2cc3nc(C)c(CCC(=O)NCc4ccccc4)c(C)n3n2)c1 | -6.1 | 2.0 | -2.3 | 83.7* | 0.3 | -8.0
Cc1ccc(C(=O)NNC(=O)CCCN2C(=O)/C(=C/c3ccccc3Cl)SC2=S)cc1 | -3.6 | 0.9 | -11.8 | 30.8 | 0.4 | -0.2
Cc1ccc(N(C)C(=O)N2CCN(S(=O)(=O)c3ccc(C)c(C)c3)CC2)cc1 | -0.5 | -1.0 | -14.4 | 73.4* | 0.3 | 1.1
CCOC(=O)COc1ccc(S(=O)(=O)NCc2ccco2)cc1 | -3.5 | -1.6 | 3.5 | 0.5 | 0.1 | -2.2
CCN(CC)c1nc(Oc2ccc(=O)[nH]n2)nc(N2CCOCC2)n1 | 2.7 | -0.2 | -0.6 | -36.3 | -0.2 | -0.3
SMILES | UPR XBP1 act | MPTP inh | NR3A LBD binder | CHOP inhibitor | aDG glyco act | UPR CHOP act
COc1ccc2o/c(=N\O)c(C(=O)Nc3ccc(C)cc3)cc2c1 | . | 1.3 | 16.2* | 20.7 | 4.5 | .
C#CCNC(=O)C[C@@H]1C[C@@]2(C(=O)OCC)CCCC=C2N(Cc2ccc3c(c2)OCO3)C1=O | . | -0.2 | . | . | 0.2 | .
CC(C)Cc1nnc(NC(=O)c2cc3c(s2)CCC3)s1 | -0.5 | 0.0 | -1.3 | 85.2* | -0.1 | 5.0
Cc1[nH]n(-c2ccccc2)c(=O)c1/C=N/NC(=O)c1ccc(O)cc1O | -1.4 | 1.4 | 10.2* | . | -0.2 | 2.3
Cc1ccc(NC(=O)COC(=O)C2CCN(c3ccc(C(F)(F)F)cn3)CC2)cc1 | -0.5 | 0.0 | 8.0 | . | -0.4 | 0.7
COc1cc(/C=N\NC(=O)c2ccc(-c3ccccc3)cc2)cc(OC)c1OC(C)=O | 2.6 | 0.2 | -7.6 | . | -0.1 | 4.7
CCOC(=O)c1c(-c2ccc(C)o2)csc1NC(=S)NC(=O)c1cccs1 | -1.0 | 3.6 | 18.0* | -22.2 | 1.0 | 2.0
O=C(N/N=C\c1ccc([N+](=O)[O-])s1)c1cncc(Br)c1 | -1.4 | 1.6 | -2.8 | 95.2* | 7.2 | 4.1
O=c1cc(-c2ccccc2)oc2ccc(Cl)cc12 | . | 2.4 | 14.0* | . | 2.1 | .
CC(C)CNC(=O)c1cccc(NC(=O)c2ccc(NC(=O)c3ccco3)cc2)c1 | -0.6 | 0.6 | 23.4* | 22.9 | 0.2 | 4.4
O=C(Nc1ccc(NC(=O)c2ccc(Cl)cc2Cl)cc1)c1cccs1 | 2.0 | 0.7 | -4.2 | . | 0.0 | -0.9
CC(C)c1ccc(N(CC(=O)NC2CCCC2)C(=O)CCC(=O)Nc2nccs2)cc1 | -1.9 | -0.5 | 0.5 | . | 0.4 | -1.4
CCCOc1ccc(NC(=O)C2CC(=O)N/C(=N/N=C(\C)CCc3ccc4c(c3)OCO4)S2)cc1 (stereo not given) | -0.1 | 1.1 | -1.2 | 78.1* | 0.0 | 3.7
CC(NC(=O)c1ccco1)C(=O)N1CCN(C(c2ccccc2)c2ccccc2)CC1 (stereo not given) | -6.7 | -0.2 | 11.1* | . | 0.4 | 2.0
Cc1nc2c(sc(=S)n2Cc2ccco2)c(=O)n1CC(=O)Nc1ccc(F)cc1 | -5.2 | 1.6 | 14.2* | . | -0.2 | 4.1
CCOC(=O)c1cnn(-c2cc(C)cc(C)c2)c1N | -3.3 | -1.0 | -0.2 | 3.6 | -0.2 | 0.7
CC1(c2nnnn2-c2ccc3c(c2)OCCO3)CCC(=O)N1CC1CCCCC1 (stereo not given) | . | 0.2 | . | . | 0.2 | .
CC(C)(C)n1nnnc1C(c1cccs1)N1CCCC2(CCCCC2)C1 (stereo not given) | -1.8 | 2.1 | -15.4 | 15.1 | 0.1 | 2.2
Cc1ccc2nc(-c3cccc(Br)c3)cc(C(=O)NC3CC3)c2c1 | -2.4 | -0.1 | 13.2* | . | -0.4 | -0.7
CCN(CC)CCNC(=O)c1cn(CC)c2cc(N3CCN(C)CC3)c(F)cc2c1=O | -3.4 | 0.4 | 0.0 | . | 0.2 | 3.3
